According to ChEMBL document CHEMBL1821673, “Development of β-amino alcohol derivatives that inhibit Toll-like receptor 4 mediated inflammatory response as potential antiseptics” (J Med Chem, 2011):
Active and inactive are the calls of the source. The calls are words filed in the database; no cut-off is given here.

Columns and labels:
[1] = target: Glycogen synthase kinase-3 alpha (Homo sapiens) (UniProt P49840); assay: Inhibition of GSK3alpha at 28 uM by luciferase fragment complementation assay
Sequence of Glycogen synthase kinase-3 alpha (Homo sapiens) (P49840 2-483 limits assumed): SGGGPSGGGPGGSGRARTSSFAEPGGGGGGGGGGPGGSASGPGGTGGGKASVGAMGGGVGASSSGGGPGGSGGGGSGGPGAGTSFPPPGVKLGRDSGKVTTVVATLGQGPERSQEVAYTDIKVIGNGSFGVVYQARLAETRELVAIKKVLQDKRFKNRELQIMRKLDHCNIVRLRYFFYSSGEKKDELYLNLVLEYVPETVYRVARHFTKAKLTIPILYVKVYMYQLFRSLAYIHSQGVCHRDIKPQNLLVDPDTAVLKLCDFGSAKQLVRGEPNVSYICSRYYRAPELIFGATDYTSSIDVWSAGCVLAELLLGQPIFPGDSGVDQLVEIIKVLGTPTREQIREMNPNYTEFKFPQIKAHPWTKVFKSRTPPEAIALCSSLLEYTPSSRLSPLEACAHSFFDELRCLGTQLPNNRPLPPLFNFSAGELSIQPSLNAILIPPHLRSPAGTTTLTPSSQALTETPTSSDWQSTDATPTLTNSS

[2] = target: Mitogen-activated protein kinase 1 (Homo sapiens) (UniProt P28482); assay: Inhibition of MAPK1 at 28 uM by luciferase fragment complementation assay
Sequence of Mitogen-activated protein kinase 1 (Homo sapiens) (P28482 whole entry, the tested form may be a part): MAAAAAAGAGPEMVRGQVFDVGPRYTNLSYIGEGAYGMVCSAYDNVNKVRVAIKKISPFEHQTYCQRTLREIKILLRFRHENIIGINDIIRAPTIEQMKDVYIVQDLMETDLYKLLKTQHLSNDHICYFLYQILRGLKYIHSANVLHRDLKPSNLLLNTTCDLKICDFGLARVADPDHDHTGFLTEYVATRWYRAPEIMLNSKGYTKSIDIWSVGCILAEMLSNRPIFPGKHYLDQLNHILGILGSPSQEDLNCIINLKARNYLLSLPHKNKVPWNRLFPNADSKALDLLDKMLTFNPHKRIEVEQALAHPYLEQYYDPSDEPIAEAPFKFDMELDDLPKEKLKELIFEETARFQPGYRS

[3] = target: Proto-oncogene tyrosine-protein kinase Src (Homo sapiens) (UniProt P12931); assay: Inhibition of SRC at 28 uM by luciferase fragment complementation assay
Sequence of Proto-oncogene tyrosine-protein kinase Src (Homo sapiens) (P12931 2-536 limits assumed): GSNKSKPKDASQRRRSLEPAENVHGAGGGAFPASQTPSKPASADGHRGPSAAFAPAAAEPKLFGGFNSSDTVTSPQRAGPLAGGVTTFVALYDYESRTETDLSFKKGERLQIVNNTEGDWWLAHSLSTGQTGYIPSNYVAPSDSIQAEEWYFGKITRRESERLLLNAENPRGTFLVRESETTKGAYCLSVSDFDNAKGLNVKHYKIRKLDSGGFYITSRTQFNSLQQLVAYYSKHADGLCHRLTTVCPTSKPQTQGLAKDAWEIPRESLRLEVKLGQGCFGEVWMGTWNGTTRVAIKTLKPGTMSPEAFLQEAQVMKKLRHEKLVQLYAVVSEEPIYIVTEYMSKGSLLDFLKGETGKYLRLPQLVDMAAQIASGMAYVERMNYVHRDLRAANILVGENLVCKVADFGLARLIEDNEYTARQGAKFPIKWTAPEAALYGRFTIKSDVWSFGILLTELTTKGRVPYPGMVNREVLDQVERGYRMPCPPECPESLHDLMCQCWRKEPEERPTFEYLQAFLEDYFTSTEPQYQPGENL

[4] = target: Serine/threonine-protein kinase pim-1 (Homo sapiens) (UniProt P11309); assay: Inhibition of PIM1 at 28 uM by luciferase fragment complementation assay
Sequence of Serine/threonine-protein kinase pim-1 (Homo sapiens) (P11309 whole entry, looked up, the tested form may be a part): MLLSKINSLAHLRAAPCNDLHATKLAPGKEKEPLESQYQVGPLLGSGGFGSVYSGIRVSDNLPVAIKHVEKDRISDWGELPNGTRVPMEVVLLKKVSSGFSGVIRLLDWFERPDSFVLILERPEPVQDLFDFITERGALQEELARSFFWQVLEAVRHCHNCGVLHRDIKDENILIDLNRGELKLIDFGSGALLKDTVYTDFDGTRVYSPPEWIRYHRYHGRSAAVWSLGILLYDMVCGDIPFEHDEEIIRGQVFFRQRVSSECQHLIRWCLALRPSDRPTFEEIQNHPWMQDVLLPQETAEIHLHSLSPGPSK

[5] = target: Cytochrome P450 2D6 (Homo sapiens, UniProt P10635); assay: Inhibition of CYP2D6 in human liver microsomes using bufuralol as probe; assay type: ADME, Microsome
Sequence of Cytochrome P450 2D6 (P10635 whole entry): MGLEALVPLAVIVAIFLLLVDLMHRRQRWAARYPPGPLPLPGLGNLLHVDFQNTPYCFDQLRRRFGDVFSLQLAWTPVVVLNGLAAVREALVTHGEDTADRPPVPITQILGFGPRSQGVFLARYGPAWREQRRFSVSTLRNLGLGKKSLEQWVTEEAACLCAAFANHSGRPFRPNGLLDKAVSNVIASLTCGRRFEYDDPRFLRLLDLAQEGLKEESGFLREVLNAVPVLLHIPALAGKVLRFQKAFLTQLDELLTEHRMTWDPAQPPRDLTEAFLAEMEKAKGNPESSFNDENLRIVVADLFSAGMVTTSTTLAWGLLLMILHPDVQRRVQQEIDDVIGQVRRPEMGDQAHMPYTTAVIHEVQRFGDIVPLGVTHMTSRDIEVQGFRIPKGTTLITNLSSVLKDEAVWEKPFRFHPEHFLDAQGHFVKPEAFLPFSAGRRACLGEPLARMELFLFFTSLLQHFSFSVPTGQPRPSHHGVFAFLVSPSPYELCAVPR

[6] = tested on: Liver microsomes; assay: Intrinsic clearance in human liver microsomes at 1 uM after 60 mins by LC-MS/MS analysis; assay type: ADME, Microsome; details: 1 h
In short: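 1 µM in <0.25% DMSO, 37 °C, human liver microsomes 0.5 mg/mL protein, started with cofactors. Time points 0, 10, 20, 30 and 60 min; NADPH addition confirmed by fluorimetry. LC-MS/MS peak-area ratio to internal standard; CLint = k/P.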

[7] = target: T1, Toll-like receptor 4 (Homo sapiens, UniProt O00206); assay: Inhibition of LPS-induced TLR4 activation in human whole blood assessed as inhibition of TNFalpha release at 500 uM preincubated for 5 to 10 mins
T1 sequence (O00206 whole entry): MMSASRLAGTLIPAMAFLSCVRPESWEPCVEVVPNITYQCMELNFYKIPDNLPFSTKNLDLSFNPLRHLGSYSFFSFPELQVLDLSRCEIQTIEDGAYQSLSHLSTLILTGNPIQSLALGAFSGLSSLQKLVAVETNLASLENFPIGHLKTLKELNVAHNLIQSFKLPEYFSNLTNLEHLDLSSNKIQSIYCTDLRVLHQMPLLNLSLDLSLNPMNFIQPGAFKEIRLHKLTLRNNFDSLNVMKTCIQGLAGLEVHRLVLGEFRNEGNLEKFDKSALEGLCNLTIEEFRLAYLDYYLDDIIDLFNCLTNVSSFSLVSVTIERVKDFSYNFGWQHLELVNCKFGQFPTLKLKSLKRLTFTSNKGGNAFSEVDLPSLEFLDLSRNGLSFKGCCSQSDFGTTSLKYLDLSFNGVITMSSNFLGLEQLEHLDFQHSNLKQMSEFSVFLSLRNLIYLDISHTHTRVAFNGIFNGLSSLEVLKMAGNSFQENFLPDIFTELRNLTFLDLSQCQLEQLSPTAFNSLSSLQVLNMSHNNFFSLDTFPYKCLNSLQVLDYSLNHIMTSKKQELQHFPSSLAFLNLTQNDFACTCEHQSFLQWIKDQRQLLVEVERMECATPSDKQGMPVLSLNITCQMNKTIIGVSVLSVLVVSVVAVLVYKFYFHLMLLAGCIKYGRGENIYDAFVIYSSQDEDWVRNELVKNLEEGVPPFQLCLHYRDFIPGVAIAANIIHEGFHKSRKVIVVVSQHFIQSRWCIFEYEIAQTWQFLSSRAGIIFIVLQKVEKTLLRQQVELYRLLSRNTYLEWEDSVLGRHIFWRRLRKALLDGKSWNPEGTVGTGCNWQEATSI
In short: (§1)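 Fresh human blood anticoagulated with lepirudin, preincubated with compound 5–10 min at 37 °C, then stimulated with 100 ng/mL ultrapure E. coli 0111:B4 LPS, rotating 2 h at 37 °C. Stopped with EDTA 10 mM final; plasma TNF-α, IL-8 and IL-6 measured by singleplex Bio-plex, expressed as % of LPS without inhibitor. n = 3 or 9, paired two-sided t-test.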

[8] = target: T1, Toll-like receptor 4; assay: Inhibition of LPS-induced TLR4 activation in human whole blood assessed as reduction in plasma TNFalpha level at 250 uM preincubated for 5 to 10 mins; in short: as §1
[9] = tested on: Liver; assay: Intrinsic clearance in human liver S9 fractions at 1 uM after 60 mins by LC-MS/MS analysis; assay type: ADME, subcellular, S9 fraction; details: s9, 1 h
In short: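 1 µM in <0.25% DMSO, 37 °C, pooled rat or human S9 at 1 mg/mL, with 1 mM each of NADPH, UDPGA, PAPS and GSH. Sampled at 0, 10, 20, 30 and 60 min; peak-area ratio to internal standard by LC-MS/MS without a standard curve. CLint = k/P.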

[10] = target: Hepatocyte growth factor receptor (Homo sapiens) (UniProt P08581); assay: Inhibition of MET at 28 uM by luciferase fragment complementation assay
Sequence of Hepatocyte growth factor receptor (Homo sapiens) (P08581 whole entry, the tested form may be a part): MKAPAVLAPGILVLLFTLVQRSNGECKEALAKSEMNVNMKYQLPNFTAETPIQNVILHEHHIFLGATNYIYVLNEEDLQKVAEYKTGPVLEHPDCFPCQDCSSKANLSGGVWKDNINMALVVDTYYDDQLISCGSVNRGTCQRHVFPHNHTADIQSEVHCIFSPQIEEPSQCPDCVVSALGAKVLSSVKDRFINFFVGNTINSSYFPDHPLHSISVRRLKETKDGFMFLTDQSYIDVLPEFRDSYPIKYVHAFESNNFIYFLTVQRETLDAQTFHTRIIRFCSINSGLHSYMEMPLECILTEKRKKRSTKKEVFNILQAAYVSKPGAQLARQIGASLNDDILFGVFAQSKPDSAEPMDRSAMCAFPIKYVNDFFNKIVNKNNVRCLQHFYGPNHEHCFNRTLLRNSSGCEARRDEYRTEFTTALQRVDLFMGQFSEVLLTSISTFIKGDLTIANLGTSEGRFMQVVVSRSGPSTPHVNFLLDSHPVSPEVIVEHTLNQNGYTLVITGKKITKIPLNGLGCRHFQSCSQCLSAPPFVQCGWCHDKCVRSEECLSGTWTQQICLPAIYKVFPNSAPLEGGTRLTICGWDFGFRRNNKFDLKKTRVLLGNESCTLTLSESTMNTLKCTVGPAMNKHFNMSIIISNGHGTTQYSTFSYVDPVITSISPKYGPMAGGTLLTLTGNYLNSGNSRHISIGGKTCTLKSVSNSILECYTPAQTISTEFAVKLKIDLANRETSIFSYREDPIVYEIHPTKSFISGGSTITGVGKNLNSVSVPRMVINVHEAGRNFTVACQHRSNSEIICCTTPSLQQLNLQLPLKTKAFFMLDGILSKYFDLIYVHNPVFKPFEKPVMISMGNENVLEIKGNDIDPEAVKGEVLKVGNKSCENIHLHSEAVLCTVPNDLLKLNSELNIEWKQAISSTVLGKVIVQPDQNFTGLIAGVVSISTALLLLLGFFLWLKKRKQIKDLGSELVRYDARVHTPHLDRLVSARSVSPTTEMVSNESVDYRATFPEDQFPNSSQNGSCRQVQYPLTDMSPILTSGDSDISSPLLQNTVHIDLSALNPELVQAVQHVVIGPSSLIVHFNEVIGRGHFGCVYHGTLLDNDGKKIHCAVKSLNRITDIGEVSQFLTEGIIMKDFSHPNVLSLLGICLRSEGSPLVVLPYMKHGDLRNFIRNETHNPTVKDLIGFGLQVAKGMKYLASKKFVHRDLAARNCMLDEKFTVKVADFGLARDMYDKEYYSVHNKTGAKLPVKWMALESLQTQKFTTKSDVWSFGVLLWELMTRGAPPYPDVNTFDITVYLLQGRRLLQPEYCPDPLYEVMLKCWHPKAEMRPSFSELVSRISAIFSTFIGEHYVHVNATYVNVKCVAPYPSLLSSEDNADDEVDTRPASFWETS

inhibition [1]: ≤ 27% | inhibition [2]: ≤ 27% | inhibition [3]: ≤ 27% | inhibition [4]: ≤ 27% | IC50 [5]: 32 µM | CL [6]: > 700 µL/min/mg | inhibition [7]: Active | inhibition [8]: 43% | CL [9]: 300 µL/min/mg | inhibition [10]: ≤ 27%
Compound: CCOc1ccc(OCC(O)CN(C)Cc2c(C)nn(Cc3ccccc3Cl)c2C)cc1 (racemic)
